Compounds with a hit are over-represented: about 3% of the library has one in this group of screens.
Cardio protect: cardioprotection against H2O2-induced cell death, primary screen, uHTS, H9c2 cells, ATPLite luminescence; H9c2 cardiomyocytes, H2O2 injury protection, 2 h; protection from H2O2 cell death, % at 20 µM; hit rate 0.63% among 360,000; AID 588492, 2011;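 active = compounds giving at least 50% protection of heart cells from peroxide-induced death in the single-dose screen, raw or plate-pattern-corrected value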;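 note: 0% = DMSO wells with peroxide and 100% = DMSO wells without peroxide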
SENP1 FRET inh: human SENP1 catalytic domain inhibitors, primary screen, biochemical, FRET, uHTS; Sentrin-specific protease 1 (Homo sapiens), Q9P0U3; recombinant SENP1 catalytic domain, CyPet-SUMO1-YPet FRET cleavage; inhibition, % at 10 µM; hit rate 0.21% among 360,000; AID 624204, 2012;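 active = inhibition at least 30% at 10 µM, raw YFP signal under a set limit, fluorescence ratio 0.5 to 1.5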;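 note: 0% = enzyme with DMSO and 100% = no enzyme wells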
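material = recombinant human SENP1 catalytic domain, His6-tagged | quantity = 20 pM enzyme | reagent = 25 nM SUMO1 FRET substrate | compound dosing = 10 µM single point, 0.5% DMSO | timing = 50 min enzyme reaction, room temperature, light-protected | detection = FRET, CFP and YFP emission | control set = no-enzyme low, enzyme-DMSO high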
Exocytosis inh: LAMP-1 surface exposure blockers, TALL-104 cells – cell-based, flow cytometry, MLPCN library, primary screen; TALL-104 LAMP-1 surface exposure; cells stimulated with thapsigargin and PMA; inhibition, % at 10 µM; hit rate 0.66% among 360,000; AID 651702, 2012;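 active = inhibition above about 55%, limit read from the data; inconclusive = no clear call, values can overlap the other calls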
Myeloid diff 2: induction of myeloid progenitor differentiation, primary screen, cell-based, flow cytometry, MLPCN library; ER-HoxA9 myeloid progenitors, lysozyme-GFP differentiation; calls only at 10 µM; hit rate 1% among 360,000; AID 624256, 2012;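 active = normalized GFP-positive differentiation at or above the plate's own cutoff, the solvent-only control mean plus 3 SD; inconclusive = no clear call, values can overlap the other calls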;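 note: cells exposed to compound for four days before flow analysis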
HNF4A DNA FP: change in binding of human HNF4A to DNA, primary screen, biochemical, fluorescence polarization, FITC-DNA. 1 h. activity change, % at 10 µM. hit rate 0.3% among 360,000. AID 1224865, 2016; in the data active = activity change above about 30%, passing the limit was not always enough
Target sequence (P41235 whole entry, looked up): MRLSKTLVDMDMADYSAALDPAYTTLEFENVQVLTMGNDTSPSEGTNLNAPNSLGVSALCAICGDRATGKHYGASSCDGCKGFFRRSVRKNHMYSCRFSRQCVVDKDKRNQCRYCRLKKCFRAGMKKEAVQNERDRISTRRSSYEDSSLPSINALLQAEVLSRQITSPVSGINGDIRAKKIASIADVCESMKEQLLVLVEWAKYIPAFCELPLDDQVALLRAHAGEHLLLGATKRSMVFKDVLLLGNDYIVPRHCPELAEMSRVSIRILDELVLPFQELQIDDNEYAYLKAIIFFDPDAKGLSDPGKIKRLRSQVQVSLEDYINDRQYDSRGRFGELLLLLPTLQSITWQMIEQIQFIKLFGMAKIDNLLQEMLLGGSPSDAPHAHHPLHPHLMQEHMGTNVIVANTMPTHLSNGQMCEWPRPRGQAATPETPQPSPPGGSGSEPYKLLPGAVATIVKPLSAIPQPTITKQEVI
DSG3 Ab inh: inhibitors of pemphigus antibody binding to DSG3, primary screen, biochemical, bead-based, flow cytometry, scFv-GFP. Desmoglein-3 (Homo sapiens), P32926. DSG3-coupled beads, scFv-anti-DSG3-GFP binding; hits give low values. binding (percent of control), % at 10 µM. hit rate 0.48% among 310,000. AID 588358, 2011;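 active = binding more than 3 SD below its plate's average and above zero; inconclusive = below that plate limit but binding exactly zero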;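 note: hits lower antibody fragment binding to DSG3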
* = called active by the depositor; i = inactive; ? = inconclusive; . = no result shown; + = active, no number.

SMILES | Cardio protect | SENP1 FRET inh | Exocytosis inh | Myeloid diff 2 | HNF4A DNA FP | DSG3 Ab inh
Cc1cc(/C=C2\SC(=O)N(C)C2=O)c(C)n1-c1ccc(O)cc1 | -14 | -28 | 2 | i | 2 | 97
COC(=O)c1c(NC(=O)c2ccccc2N(C)S(=O)(=O)c2ccccc2)sc2c1CCCC2 | -12 | 0 | -1 | + | -4 | 103
O=C(Nc1nc(-c2cccnc2)cs1)c1ccc([N+](=O)[O-])cc1 | 1 | 2 | 0 | i | -6 | 29*
CCc1nnc(NC(=O)CCc2ccccc2OC)s1 | 3 | 0 | -9 | + | -1 | 105
CCCn1c(NCc2ccc3c(c2)OCO3)nc2ccccc21 | 1 | -8 | 0 | i | 0 | 105
CCOC(=O)C1(CCOc2ccccc2)CCN(Cc2cccc3c2OCO3)CC1 | -19 | -1 | 16 | i | -5 | 101
CC(/C=C1\SC(=S)N(CCC(=O)Nc2ccccc2O)C1=O)=C\c1ccccc1 | -1 | -2 | 1 | i | 47* | 89
Oc1ccc(-c2nc3ncccn3c2Nc2ccc3c(c2)OCCO3)cc1 | 5 | 13 | -3 | i | 2 | 103
COc1ccccc1NS(=O)(=O)c1cccc(C(=O)N2CCCC2)c1 | 7 | 2 | -3 | i | -2 | 111
COC(=O)c1scc(C)c1N/N=C(\C)c1ccc(F)cc1 | -7 | -3 | 0 | i | 4 | -28*
O=C(O)CSc1nnc(COc2ccc(Br)cc2)n1-c1ccccc1 | 0 | 2 | -5 | i | 3 | 97
COc1ccc(C(=O)Nc2ccc3c(c2)n(C)c(=O)n3C)cc1OC | 10 | 2 | -7 | i | 1 | 96
O=C(COc1ccc(F)cc1)N(Cc1ccco1)C1CCS(=O)(=O)C1 (centres undefined) | -1 | 3 | -3 | i | 1 | ?
COc1ccc(CC(=O)OCC(=O)c2ccc(F)cc2)cc1 | -2 | 1 | 8 | i | -2 | 112
COc1cccc(N=C2NC(=O)/C(=C/c3cc([N+](=O)[O-])ccc3O)S2)c1 | 11 | 55 | -2 | i | 76* | 92
COC(=O)[C@@]12CCCCN1[C@H](c1ccc(-c3cc(C(C)=O)cs3)cc1)[C@H]1C(=O)N(C)C(=O)[C@H]12 | 56* | -2 | 0 | ? | -3 | 108
O=C1c2c(O)cccc2Cc2cccc(O)c21 | 0 | 15 | -6 | i | -50 | 64*
COC(=O)c1c(C)[nH]c(O)c1C=Nc1ccc(Oc2ccccc2)cc1 | 84* | 10 | 2 | i | 17 | 111
CCOC(=O)N1CCN(CC(=O)Nc2ccc([N+](=O)[O-])cc2C(=O)Nc2ccccc2F)CC1 | 42 | 1 | 3 | i | -1 | 85
CCOc1ccc(S(=O)(=O)NC(C)C)cc1C(N)=O | 0 | 2 | -2 | i | 1 | 103
COC(=O)Nc1ccc(N2CCOCC2)c(S(=O)(=O)N2CCOCC2)c1 | 3 | -1 | 6 | i | 8 | .
O=C(C1CC(=O)N(C2CCCCC2)C1)N1CCc2ccccc21 (centres undefined) | -3 | -6 | -5 | i | -2 | 113
COc1ccc(CNC(=O)c2ccc(-c3ccccc3)cc2)cc1OC | -9 | 3 | 2 | i | -1 | 76*
O=C(O)c1cc(O)c2c(c1)[C@H]([C@H]1c3cc(C(=O)O)cc(O)c3C(=O)c3c(O[C@@H]4O[C@H](CO)[C@@H](O)[C@H](O)[C@H]4O)cccc31)c1cccc(OC3O[C@H](CO)[C@@H](O)[C@H](O)[C@H]3O)c1C2=O (some centres undefined) | 15 | 27 | 3 | i | -90 | -9.0*
COC(=O)Cn1c2ccc(OC)cc2c2nc3ccccc3nc21 | 0 | 23 | 0 | i | -3 | 105
SMILES | Cardio protect | SENP1 FRET inh | Exocytosis inh | Myeloid diff 2 | HNF4A DNA FP | DSG3 Ab inh
COc1ccc(OCc2cccc(C(=O)NN)c2)cc1 | -8 | 1 | -2 | + | -1 | 102
COc1ccc(O)c(/C=N/NC(=O)c2ccc(OCc3cccc(Br)c3)cc2)c1 | 25 | 3 | -1 | ? | 44* | 69
CC[C@]12c3[nH]c4ccccc4c3CCN1C(=O)C(CC(=O)NCCCn1ccnc1)C[C@@H]2C(=O)N1CCN(C(=O)C2CC2)CC1 (some centres undefined) | 7 | -1 | -2 | + | 2 | 113
CCOc1ccc(C(=O)C(C)OC(=O)Cn2c(C)csc2=O)cc1 (centres undefined) | -2 | 1 | -16 | i | -2 | 85
CN1CCCC1CCNc1ccc2c(=O)c3ccccc3oc2c1 (centres undefined) | 4 | -19 | -4 | i | 0 | 108
Cc1[nH]n(-c2cccc3ccccc23)c(=O)c1/C=N/NC(=O)c1cccc([N+](=O)[O-])c1 | 56* | 2 | 4 | i | 1 | 125
Cc1cnc(C(=O)OCC(=O)c2ccc(F)cc2)cn1 | 1 | 2 | 1 | i | -2 | 97
Cc1ccc[n+](C(C)C(=O)c2ccc(Cl)cc2)c1 (centres undefined) | 2 | 0 | -9 | + | 3 | 123
COc1cc(C(=O)Nc2nnc(C)s2)c([N+](=O)[O-])cc1OC | -2 | 0 | -4 | i | 3 | 85*
C=CCNc1nc2ccccc2nc1NS(=O)(=O)c1ccc(Br)cc1 | -6 | 0 | -19 | i | 1 | 102
CCOCc1c(C(=O)NC2=Nc3ccccc3NC(CC)=C2C(=O)OCC)oc2ccccc12 | 68* | -1 | 1 | i | 9 | 98
O=[N+]([O-])c1cccc(-c2noc(-c3ccco3)n2)c1 | 2 | 0 | 1 | i | -3 | 116
COc1ccc(SCC(O)Cn2c3ccccc3c3ccccc32)c(OC)c1 (centres undefined) | . | 3 | -6 | + | -2 | .
CCOc1ccc(-c2cc(C(=O)NCCCn3ccnc3)c3ccccc3n2)cc1 | 14 | 3 | -1 | i | 0 | 106
Cc1ccc(S(=O)(=O)N2CCCN(c3nc4cc(C)ccc4cc3C#N)CC2)cc1 | -10 | -28 | -1 | + | 28 | 118
COc1cc(C(=O)Nc2ccc(Oc3ncnc4sc(-c5ccccc5)cc34)cc2)cc(OC)c1OC | 0 | 0 | 0 | i | -1 | -10*
CN(C)c1ccc(-c2ccnc3c2CC(C)(C(=O)NCc2ccccc2)O3)cc1 (centres undefined) | -2 | 0 | 0 | + | 1 | .
COc1cccc(CC2(CO)CCN(C(=O)NC3CCCCC3)CC2)c1 | -4 | -1 | -1 | i | 4 | 102

Screening results (PubChem)
